Measurements: ChEMBL document CHEMBL1765072, “Inhibition of amyloidogenesis by nonsteroidal anti-inflammatory drugs and their hybrid nitrates” (J Med Chem, 2011)
Activity calls are given as the source filed them. The calls are words filed in the database; no cut-off is given here.

Experiments:
[1] = Cytotoxicity against mouse RAW264.7 cells assessed as cell viability at 10 uM after 24 hrs by MTT assay relative to control; assay type: cell-based; conditions: read-out: Activity
In short: (§1)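 RAW 264.7 cells given 0.5 mg/ml MTT in medium for 4 h, washed with PBS; formazan dissolved in DMSO, shaken 30 min, absorbance read at 570 nm against a 630 nm reference. Viability expressed relative to DMSO control.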

[2] = Cytotoxicity against mouse RAW264.7 cells assessed as cell viability at 100 uM after 24 hrs by MTT assay relative to control; assay type: cell-based; conditions: read-out: Activity; in short: as §1
N2a [3] = experiment: Antiamyloidogenic activity in mouse N2A cells transfected with human APP Swedish mutant assessed as amyloid beta (1 to 42) level at 1 uM after 24 hrs by ELISA relative to control
N2a [4] = experiment: Antiamyloidogenic activity in mouse N2A cells transfected with human APP Swedish mutant assessed as amyloid beta (1 to 42) level at 100 uM after 24 hrs by ELISA relative to control
RAW264.7 [5] = experiment: Antiinflammatory activity against mouse RAW264.7 cells assessed as LPS-induced nitrate production at 10 uM treated 30 mins before LPS challenge measured after 24 hrs by Griess reagent method relative to control
RAW264.7 [6] = experiment: Antiinflammatory activity against mouse RAW264.7 cells assessed as LPS-induced nitrate production at 100 uM treated 30 mins before LPS challenge measured after 24 hrs by Griess reagent method relative to control
N2a [7] = experiment: Antiamyloidogenic activity in mouse N2A cells assessed as degradation of amyloid beta (1 to 42) level at 10 uM treated 24 hrs before amyloid beta (1 to 42) challenge measured after 8 hrs by MALDI/TOF analysis; assay type: functional, cell-based
In short: (§2)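 Wild-type N2a cells in DMEM with 0.2 % FBS, drug-treated after PBS wash; conditioned media collected (18 h per methods, 24 h per text), NaN₃ added, centrifuged, then mixed with Aβ1–40 + Aβ1–42 and incubated 8 h at 37 °C. Cell-free media served as control. Aβ measured by 4G8/6E10 immunoprecipitation and MALDI-TOF, normalized to Aβ1–43 spike and to media control; mean and s.d.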

N2a [8] = experiment: Antiamyloidogenic activity in mouse N2A cells assessed as degradation of amyloid beta (1 to 40) level at 10 uM treated 24 hrs before amyloid beta (1 to 40) challenge measured after 8 hrs by MALDI/TOF analysis; assay type: functional, cell-based; in short: as §2
N2a [9] = experiment: Antiamyloidogenic activity in mouse N2A cells assessed as reduction of amyloid beta (1 to 42)/(1 to 40) ratio at 10 uM treated 24 hrs before amyloid beta (1 to 42)/(1 to 40) challenge measured after 8 hrs by MALDI/TOF analysis; assay type: functional, cell-based; in short: as §2
[10] = Ratio of drug level in brain to plasma in C57BL/6 mouse at 10 mg/kg, ip after 30 mins; assay type: ADME, organism-based; set-up: dose 10 mg/kg, route intraperitoneal; conditions: read-out: BPR
In short: (§3)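 Male C57BL/6 mice (25 g) dosed i.p. with 10 mg/kg in DMSO/H₂O 1:1, sacrificed at 30 or 120 min. Brain extracted by methanol homogenization and plasma by acetonitrile, then C18 LC-MS/MS with MRM m/z 361→200 in positive mode. Quantified against a 4–500 ng/mL standard curve; N=4, mean and s.e.m.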

[11] = Ratio of drug level in brain to plasma in C57BL/6 mouse at 10 mg/kg, ip after 120 mins; assay type: ADME, organism-based; set-up: dose 10 mg/kg, route intraperitoneal; conditions: read-out: BPR; in short: as §3
N2a [12] = experiment: Antiamyloidogenic activity in mouse N2A cells transfected with human APP Swedish mutant assessed as increase of amyloid beta (1 to 40) level at 200 uM after 24 hrs by ELISA; assay type: functional, cell-based
N2a [13] = experiment: Antiamyloidogenic activity in mouse N2A cells transfected with human APP Swedish mutant assessed as increase of amyloid beta (1 to 42) level at 200 uM after 24 hrs by ELISA; assay type: functional, cell-based
N2a [14] = experiment: Antiamyloidogenic activity in mouse N2A cells transfected with human APP Swedish mutant assessed as increase of amyloid beta (1 to 42)/(1 to 40) ratio at 200 uM after 24 hrs by ELISA; assay type: functional, cell-based
N2a [15] = experiment: Antiamyloidogenic activity in mouse N2A cells transfected with human APP Swedish mutant assessed as increase of amyloid beta (1 to 42) level at 200 uM after 24 hrs by ELISA relative to control; assay type: functional
N2a [16] = experiment: Antiamyloidogenic activity in mouse N2A cells transfected with human APP Swedish mutant assessed as effect on amyloid beta (1 to 37) level at 200 uM after 24 hrs by ELISA; assay type: functional, cell-based
N2a [17] = experiment: Antiamyloidogenic activity in mouse N2A cells transfected with human APP Swedish mutant assessed as effect on amyloid beta (1 to 38) level at 200 uM after 24 hrs by ELISA; assay type: functional, cell-based
N2a [18] = experiment: Antiamyloidogenic activity in mouse N2A cells transfected with human APP Swedish mutant assessed as increase of amyloid beta (1 to 42) level at 100 uM after 24 hrs by ELISA; assay type: functional, cell-based
N2a [19] = experiment: Antiamyloidogenic activity in mouse N2A cells transfected with human APP Swedish mutant assessed as increase of amyloid beta (1 to 42)/(1 to 40) ratio at 100 uM after 24 hrs by ELISA; assay type: functional, cell-based
N2a [20] = experiment: Antiamyloidogenic activity in mouse N2A cells assessed as degradation of amyloid beta (1 to 42) level at 1 uM treated 24 hrs before amyloid beta (1 to 42) challenge measured after 8 hrs by MALDI/TOF analysis; assay type: functional, cell-based; in short: as §2
N2a [21] = experiment: Antiamyloidogenic activity in mouse N2A cells assessed as degradation of amyloid beta (1 to 40) level at 1 uM treated 24 hrs before amyloid beta (1 to 40) challenge measured after 8 hrs by MALDI/TOF analysis; assay type: functional, cell-based; in short: as §2
N2a [22] = experiment: Antiamyloidogenic activity in mouse N2A cells assessed as reduction of amyloid beta (1 to 42)/(1 to 40) ratio at 1 uM treated 24 hrs before amyloid beta (1 to 42)/(1 to 40) challenge measured after 8 hrs by MALDI/TOF analysis; assay type: functional, cell-based; in short: as §2
N2a [23] = experiment: Antiamyloidogenic activity in mouse N2A cells transfected with human APP Swedish mutant assessed as increase of amyloid beta (1 to 40) level at 100 uM after 24 hrs by ELISA; assay type: functional, cell-based

`COc1ccc2c(c1)c(CC(=O)O)c(C)n2C(=O)c1ccc(Cl)cc1` [INDOMETHACIN] showed a viability at 24 h, 10 µM [1] of 98.7%, a viability at 24 h, 100 µM [2] of 92% and a level, % of control at 1 µM (N2a [3]) of 108%. The level, % of control at 100 µM (N2a [4]) was 76.7%, the level, % of control at 10 µM (RAW264.7 [5]) was 70.9% and the level, % of control at 100 µM (RAW264.7 [6]) was 39.8%.

With `CSc1ccc(/C=C2/C=C(CC(=O)O)c3cc(F)ccc32)cc1` the Activity (N2a [7]) was “Active”, the Activity (N2a [8]) was “Active” and the Activity (N2a [9]) was “Active”. It also gave a viability at 24 h, 10 µM [1] of 100%, a level, % of control at 1 µM (N2a [3]) of 80.8% and a level, % of control at 10 µM (RAW264.7 [5]) of 47.5%.

For `CC(C(=O)NCCCCO[N+](=O)[O-])c1ccc(-c2ccccc2)c(F)c1` (stereo not drawn), the Kp at 0.5 h [10] was 37 and the Kp at 2 h [11] was 13.

For `CC(C)OC(=O)C(C)(C)Oc1ccc(C(=O)c2ccc(Cl)cc2)cc1` [FENOFIBRATE], the Activity (N2a [12]) was “Active”, the Activity (N2a [13]) was “Active” and the Activity (N2a [14]) was “Active”. For the same compound, the “fold change (FC)” value (N2a [15]) was 3, the Activity (N2a [16]) was “Active” and the Activity (N2a [17]) was “Active”.

In the case of `CC(C(=O)OCCCCO[N+](=O)[O-])c1ccc(-c2ccccc2)c(F)c1` (stereo not drawn), the Activity (N2a [18]) is reported as “Active”, the Activity (N2a [19]) is reported as “Active” and the Activity (N2a [20]) is reported as “Active”. For the same compound, the Activity (N2a [21]) was “Active”, the Activity (N2a [22]) was “Active” and the viability at 24 h, 100 µM [2] was 108%. For the same compound, the Activity (N2a [23]) was “Active” and the level, % of control at 100 µM (RAW264.7 [6]) was 49.8%.
